Legend:
Mus musculus [1] = assay: Evaluated for anticonvulsant activity (ED50) by maximal electroshock (MES) seizure test in mouse by intraperitoneal administration.; assay type: functional
Procedure, shortened: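 Protection means no tonic-extensor component. Five to 10 doses, eight mice per dose; ED50 with 95% confidence limits by log-probit analysis. Compounds given as HCl salts, one as a methiodide.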

Glutamate NMDA receptor = assay: Evaluated in vitro binding affinity against PCP receptor using [3H]TCP as radioligand in rat brain membranes; assay type: cell membranes
Mus musculus [2] = organism: Mus musculus; assay: TI value is the ratio between TD50 and ED50; assay type: functional
Procedure, shortened: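 Ratio TD50/MES ED50. Both values from ip dosing in male Swiss mice (25–30 g), 0.9% NaCl carrier. Five to 10 doses, eight mice per dose; each value by log-probit analysis.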

Mus musculus [3] = assay: Evaluated for anticonvulsant activity (TD50) by motor toxicity assay in mouse by intraperitoneal administration.; assay type: functional; settings: ip
Procedure, shortened: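 Male Swiss mice (25–30 g), ip in 0.9% NaCl carrier. Five to 10 doses, eight mice per dose; TD50 with 95% confidence limits by log-probit analysis. Compounds given as HCl salts, one as a methiodide.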

Mus musculus [4] = assay: Evaluated for anticonvulsant activity (TD50) by motor toxicity assay in mouse by intraperitoneal administration; range is 40.6-54.8; assay type: functional; settings: ip

Row | SMILES | MES ED50 (Mus musculus [1]) | Ki (Glutamate NMDA receptor) | TI (Mus musculus [2]) | TD50 (Mus musculus [3]) | TD50 (Mus musculus [4])
1 | C[C@@H]1CCCC[C@]1(N)c1ccccc1.Cl (racemic) | 16.87 mg/kg | 1600 nM | 2.05 | 34.6 mg/kg | –
2 | Cl.NC1(c2ccccc2F)CCCCC1 | 22.93 mg/kg | 10700 nM | 2.67 | 61.2 mg/kg | –
3 | COc1ccccc1C1(N)CCCCC1.Cl | 11.11 mg/kg | 850 nM | 2.84 | 31.6 mg/kg | –
4 | Cl.NC1(c2ccccc2)CCCC1 | 18.52 mg/kg | 10500 nM | 3.49 | 64.6 mg/kg | –
5 | Cl.NC1(c2ccccc2C(F)(F)F)CCCCC1 | 30.36 mg/kg | 12400 nM | 1.29 | 39.2 mg/kg | –
6 | C[C@@H]1CCC[C@@](N)(c2ccccc2)C1.Cl | 8.04 mg/kg | 8000 nM | 1.98 | 15.9 mg/kg | –
7 | Cl.NC1(c2ccc(-c3ccccc3)cc2)CCCCC1 | 18.81 mg/kg | 86000 nM | 1.42 | 26.7 mg/kg | –
8 | CCC(N)(CC)c1ccccc1.Cl | 31.23 mg/kg | 6000 nM | 1.35 | 42.1 mg/kg | –
9 | CSc1ccccc1C1(N)CCCCC1.Cl | 26.18 mg/kg | 820 nM | 1.12 | 29.3 mg/kg | –
10 | Cl.NC1(c2ccccc2)CCCCC1 | 7.04 mg/kg | 527 nM | 2.31 | 16.3 mg/kg | –
11 | C[C@H]1CC[C@@](N)(c2ccccc2)CC1.Cl | 33.75 mg/kg | 8400 nM | 2.05 | 69.3 mg/kg | –
12 | CN(C)C1(c2ccccc2)CCCCC1.Cl | 4.86 mg/kg | 722 nM | 2.32 | 11.3 mg/kg | –
13 | COc1cccc(C2(N)CCCCC2)c1.Cl | 14.78 mg/kg | 563 nM | 1.45 | 21.4 mg/kg | –
14 | C[C@H]1CCC[C@@](N)(c2ccccc2)C1.Cl | 8.01 mg/kg | 1640 nM | 3.04 | 24.3 mg/kg | –
15 | C[N+](C)(C)C1(c2ccccc2)CCCCC1.[I-] | >64 mg/kg | 14300 nM | – | > 64 mg/kg | –
16 | CSc1ccc(C2(N)CCCCC2)cc1.Cl | 40.8 mg/kg | 43000 nM | 1.89 | 77.1 mg/kg | –
17 | Cl.NC1(c2ccc3ccccc3c2)CCCCC1 | 16.91 mg/kg | 34000 nM | 1.82 | 30.9 mg/kg | –
18 | Cl.NC1(c2ccccc2)CCCCCC1 | 19.73 mg/kg | 2600 nM | 2.18 | 43 mg/kg | –
19 | COc1ccc(C2(N)CCCCC2)cc1.Cl | 32.67 mg/kg | 121000 nM | 2.39 | 77.9 mg/kg | –
20 | Cl.NC1(c2cccc(C(F)(F)F)c2)CCCCC1 | 24.31 mg/kg | 8400 nM | 0.66 | 16 mg/kg | –

Row | SMILES | MES ED50 (Mus musculus [1]) | Ki (Glutamate NMDA receptor) | TI (Mus musculus [2]) | TD50 (Mus musculus [3]) | TD50 (Mus musculus [4])
21 | Cc1ccc(C2(N)CCCCC2)cc1.Cl | >74 mg/kg | 7300 nM | – | > 74 mg/kg | –
22 | CCCCC1(N)CCCCC1.Cl | >40.6 mg/kg | – | – | – | 40.6 mg/kg
23 | Cl.NC1(c2ccc(F)cc2)CCCCC1 | 26.18 mg/kg | 923 nM | 0.9 | 23.4 mg/kg | –
24 | Cl.NC1(c2cc3ccccc3c3ccccc23)CCCCC1 | 16.02 mg/kg | 27500 nM | 1.28 | 20.6 mg/kg | –
25 | C[C@H]1CC[C@](N)(c2ccccc2)CC1.Cl | 13.53 mg/kg | 1100 nM | 3.44 | 46.6 mg/kg | –
26 | Cc1ccccc1C1(N)CCCCC1.Cl | 4.93 mg/kg | 7800 nM | 1.46 | 7.19 mg/kg | –
27 | CNC1(c2ccccc2)CCCCC1.Cl | 4.62 mg/kg | 347 nM | 0.34 | 1.56 mg/kg | –
28 | Cl.NCC1(c2ccccc2)CCCCC1 | 27.7 mg/kg | 5100 nM | 1.87 | 51.9 mg/kg | –
29 | C[C@H]1CCCC[C@]1(N)c1ccccc1.Cl (racemic) | 8.01 mg/kg | 2000 nM | 0.74 | 5.92 mg/kg | –
30 | Cl.NC1(Cc2ccccc2)CCCCC1 | 34.52 mg/kg | 16000 nM | 1.95 | 67.2 mg/kg | –
31 | c1ccc(C2(N3CCCCC3)CCCCC2)cc1 [PHENCYCLIDINE] | 3.1 mg/kg | 60 nM | 0.93 | 2.9 mg/kg | –
32 | Cl.NC1(c2c(F)c(F)c(F)c(F)c2F)CCCCC1 | 33.81 mg/kg | 10000 nM | 1.21 | 37.9 mg/kg | –
33 | C[C@@H]1CCC[C@](N)(c2ccccc2)C1.Cl | 20.86 mg/kg | 1200 nM | 2.69 | 56.1 mg/kg | –
34 | Cl.NC1(c2cccs2)CCCCC1 | 10.5 mg/kg | 145 nM | 0.47 | 4.99 mg/kg | –
35 | Cl.NC1(c2cccc(OCc3ccccc3)c2)CCCCC1 | 29.41 mg/kg | 10600 nM | 2.28 | 67 mg/kg | –
36 | C[C@H]1CCC[C@](N)(c2ccccc2)C1.Cl | 26.38 mg/kg | 502 nM | – | 54.8 mg/kg | –
37 | Cl.NC1(c2cccc(F)c2)CCCCC1 | 9.36 mg/kg | 675 nM | 2.15 | 20.2 mg/kg | –
38 | Cl.NC1(c2cccc(O)c2)CCCCC1 | 35.25 mg/kg | 222 nM | 1.21 | 42.7 mg/kg | –
39 | Cc1cccc(C2(N)CCCCC2)c1.Cl | 19.11 mg/kg | 592 nM | 1.37 | 26.2 mg/kg | –
40 | CSc1cccc(C2(N)CCCCC2)c1.Cl | 32.88 mg/kg | 2420 nM | 1.94 | 63.7 mg/kg | –

Reference: ChEMBL document CHEMBL1124772, “Synthesis and anticonvulsant activity of 1-phenylcyclohexylamine analogues” (J Med Chem, 1990)
